In PubChem BioAssay AID624398 (The Scripps Research Institute Molecular Screening Center, 2012):
pIC50: −log10 of the molar value. Calls of active or inactive are those of the source.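 How the source made its calls: active means estrogen-induced reporter signal reduced by at least 20%; inactive means reduction of reporter signal under 20%.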

Test system: not listed separately
Assay: inhibitors of ER-driven luciferase reporter, late-stage follow-up, counter-screen for AHR activator project, BG1Luc4E2 ovarian carcinoma cells, luminescence, set 2 (AID 624398)
Conditions: BG1Luc4E2 ERE-luciferase, estradiol-induced, luminescence, 24 h; at 10 µM; stronger effect = higher value
In short: (§1)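 Material: 2xERE luciferase reporter / Reagent: estradiol stimulus at 1 nM / Timing: compound and estradiol exposure 24 h at 37 °C / Signal: luciferase luminescence measured after cell lysis / Replication: triplicate wells for the 10 µM dose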

Row | Compound | inhibition
1 | O=C(CSc1nc2ccccc2s1)Nc1ccccn1 | 79%
2 | Cc1csc(SCC(=O)Nc2ccccn2)n1 | 12.2% (inactive)
3 | COc1ccc(Nc2cc(Cl)nc(N)n2)cc1 | -52.4% (inactive)
4 | O=C(CSc1nc2ccccc2s1)Nc1ccc(Cl)cn1 | 38.8%
5 | COc1ccc(Nc2cc(Cl)nc(N)n2)cc1OC | -18.4% (inactive)
6 | Cc1cc(Nc2ccc(F)cc2)nc(N)n1 | 15.8% (inactive)
7 | Cc1cccc(C)c1NC(=O)c1ccc(C(=O)Nc2c(C)cccc2C)nc1 | -12.6% (inactive)
8 | Cc1cc(Br)cc(C)c1Nc1ccnc(Nc2ccc(C#N)cc2)n1 | 92.9%
9 | Cc1ccnc(NC(=O)CSc2nc3ccccc3s2)c1 | 16.1% (inactive)
10 | COc1ccc(Cl)cc1NC(=O)c1ccc(C(=O)Nc2cc(Cl)ccc2OC)nc1 | 79.6%
11 | Cc1ccc(O)c(-c2cc(-c3ccccc3Cl)[nH]n2)c1 | 66.3%
12 | CCOc1ccccc1NC(=O)c1ccc(C(=O)Nc2ccccc2OCC)nc1 | -45.6% (inactive)
13 | Nc1nc(Cl)cc(Nc2ccccc2F)n1 | 8% (inactive)
14 | COc1ccc(O)c(-c2cc(-c3cccs3)[nH]n2)c1 | 43.1%
15 | Cc1ccc(NC(=O)c2ccc(C(=O)Nc3ccc(C)cc3C)nc2)c(C)c1 | 33.6%
16 | Cc1cccc(NC(=O)c2cc(-c3ccc(C)cc3O)n[nH]2)c1 | -95.6% (inactive)
17 | CCOC(=O)c1c(C)nn(-c2cc(Cl)ccc2Cl)c1C | 29%
18 | Nc1nc(Cl)cc(Nc2ccc(Oc3ccccc3)cc2)n1 | -6.3% (inactive)
19 | O=C(CSc1nc(-c2ccc(F)cc2)cs1)Nc1ccccn1 | -26.7% (inactive)
20 | CN(Cc1cc(-c2cccs2)n[nH]1)Cc1coc2ccccc2c1=O | -31.1% (inactive)
21 | COc1ccc(-c2cc(-c3ccc(C)cc3O)[nH]n2)cc1 | 40.9%
22 | COc1ccc(NC(=O)c2ccc(C(=O)Nc3ccc(OC)cc3OC)nc2)c(OC)c1 | 19.4% (inactive)

Test system: BG1Luc4E2 ERE-luciferase, estradiol-induced, luminescence, 24 h
Assay: as above
Conditions: not given
In short: as §1

Row | Compound | pIC50
23 | Cc1ccc(-c2cc(-c3ccc(Cl)cc3)n[nH]2)c(O)c1 | 4.52
24 | Cc1ccc(-c2cc(-c3ccc(F)cc3)n[nH]2)c(O)c1 | 4.70
